Assay [1] has as its target T1, mouse LIN28Δ, mouse TUT4 and pre-let-7g (Mus musculus, UniProt Q8K3Y3).
T1 sequence (Q8K3Y3 16-184): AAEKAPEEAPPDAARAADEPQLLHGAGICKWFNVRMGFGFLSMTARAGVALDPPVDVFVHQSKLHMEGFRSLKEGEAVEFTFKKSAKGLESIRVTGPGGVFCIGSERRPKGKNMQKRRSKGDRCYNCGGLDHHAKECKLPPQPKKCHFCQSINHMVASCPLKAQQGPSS
T1 sequence (B2RX14 230-1424 partner): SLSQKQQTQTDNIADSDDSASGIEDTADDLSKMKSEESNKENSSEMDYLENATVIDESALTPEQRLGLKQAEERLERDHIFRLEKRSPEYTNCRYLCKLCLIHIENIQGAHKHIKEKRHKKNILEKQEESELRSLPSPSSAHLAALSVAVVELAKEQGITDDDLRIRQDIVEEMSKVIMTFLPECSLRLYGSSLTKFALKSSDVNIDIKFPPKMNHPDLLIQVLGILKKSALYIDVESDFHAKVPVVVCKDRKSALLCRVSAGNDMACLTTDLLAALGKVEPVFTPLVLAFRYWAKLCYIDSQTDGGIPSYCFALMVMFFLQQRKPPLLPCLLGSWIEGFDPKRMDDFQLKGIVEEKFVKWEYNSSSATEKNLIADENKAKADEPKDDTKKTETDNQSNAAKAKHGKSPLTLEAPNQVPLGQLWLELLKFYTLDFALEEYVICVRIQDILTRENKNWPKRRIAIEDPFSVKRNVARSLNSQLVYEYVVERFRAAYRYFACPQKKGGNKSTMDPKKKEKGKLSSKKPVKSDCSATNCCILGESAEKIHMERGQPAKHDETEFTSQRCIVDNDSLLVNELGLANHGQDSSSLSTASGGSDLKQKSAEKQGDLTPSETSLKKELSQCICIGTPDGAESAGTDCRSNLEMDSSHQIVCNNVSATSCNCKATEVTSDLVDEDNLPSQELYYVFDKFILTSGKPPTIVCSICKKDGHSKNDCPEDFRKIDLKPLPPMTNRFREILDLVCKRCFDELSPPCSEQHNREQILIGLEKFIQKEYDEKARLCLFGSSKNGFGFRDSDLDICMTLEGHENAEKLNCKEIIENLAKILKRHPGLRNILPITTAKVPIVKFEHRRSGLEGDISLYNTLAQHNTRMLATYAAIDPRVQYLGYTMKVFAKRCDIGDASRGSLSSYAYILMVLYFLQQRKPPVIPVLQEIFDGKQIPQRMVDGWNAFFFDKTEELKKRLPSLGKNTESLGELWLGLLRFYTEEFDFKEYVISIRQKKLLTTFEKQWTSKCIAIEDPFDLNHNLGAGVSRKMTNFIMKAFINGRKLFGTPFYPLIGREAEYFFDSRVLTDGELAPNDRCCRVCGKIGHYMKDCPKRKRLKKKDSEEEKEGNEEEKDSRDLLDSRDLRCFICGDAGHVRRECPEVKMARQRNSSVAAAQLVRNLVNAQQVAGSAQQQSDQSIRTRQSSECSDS
Kind of assay: LIN28-mediated let-7 oligouridylation assay. The class given is biochemical. To be noted: 40 μM compound, 37°C, denaturing PAGE. Put shortly: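 Mouse LIN28A, mouse TUT4 (230–1424) and in vitro-transcribed, T4 PNK-radiolabelled pre-let-7g were incubated with test compound (40 μM screen; 80 μM follow-up) for 40 min at 37°C. Buffer: 20 mM Tris 7.5, 5% glycerol, 6 mM MgCl2, 6 mM DTT, 50 μM ZnCl2, 40 mM KCl, 200 μM UTP. Reactions were stopped with EDTA/SDS/proteinase K (50°C, 30 min) and run on denaturing PAGE. RNA and DMSO served as controls.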

Assay [2] concerns preE-let-7f. As to the kind of experiment: Saturation transfer difference spectroscopy, preE-let-7f. The note with it: preE-let-7f alone. The class given is binding, human.
Assay [3] has as its target human LIN28Δ:preE-let-7f complex (Homo sapiens, UniProt Q9H9Z2). Kind of assay: Differential scanning fluorimetry. The note with it: SYPRO Orange; 63°C without compound. The class given is binding.

Sequence of human LIN28Δ:preE-let-7f complex (Q9H9Z2 16-187, stated change not applied, one chain of several): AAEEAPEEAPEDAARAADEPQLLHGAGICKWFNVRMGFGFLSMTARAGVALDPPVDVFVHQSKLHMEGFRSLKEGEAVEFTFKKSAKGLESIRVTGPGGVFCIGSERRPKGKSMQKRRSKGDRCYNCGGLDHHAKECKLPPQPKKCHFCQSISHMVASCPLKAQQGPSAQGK

On to `CCOc1cccc2c1N[C@@H](c1ccc(C(=O)O)cc1)[C@H]1CC=C[C@@H]21` [LI71], for which, in assay [1], the “Inhibition of LIN28-mediated oligouridylation” value is “completely inhibited”. In addition, the “Saturation transfer difference peaks” value in assay [2] is listed as “but not preE-let-7f”. Further, the “Melting temperature of LIN28Δ:preE-let-7f complex with compound” value in assay [3] was 60 °C.

(Values after paper PMC6511231 (Cell reports, 2018).)
